Shown are actives, neighbours in structure and some others; about 1.7% of the full set was active somewhere.
CAL PDZ FP-1: blocks peptide binding to human CAL PDZ domain. Q9HD26. purified CAL PDZ, TMR-peptide fluorescence polarization, 1 h. inhibition, % at 20 µM. 330,000 compounds, 0.02% hits;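 active = highest replicate inhibition of at least 40%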;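 also: plate controls were DMSO neutral control wells for no effect and unlabeled competitor peptide control wells for full effect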
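Material: tagged CAL PDZ protein CerCALP, purified; buffer or medium: sodium phosphate/NaCl buffer pH 7.4 with TCEP, IgG, Thesit; also added: fluorescent TMR peptide probe; schedule: 1 h incubation at room temperature before polarization reading; technique: fluorescence polarization from S- and P-plane intensities, G-factor corrected; control set: unlabelled peptide and DMSO controls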
ARNT-TACC3 inh: disrupts binding between human ARNT and TACC3; AlphaScreen His-ARNT PAS-B/GST-TACC3 binding, luminescence; TACC3 fragment carries E629A point mutation; 390,000 compounds, 0.66% hits; AID 623870; Q9Y6A5; inhibition, % at 9.99 µM;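 active = mean inhibition of replicates at least 50% and at least half of replicates each reaching 50%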;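 also: 0% = complete ARNT plus TACC3 wells and 100% = ARNT alone without TACC3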
CAL PDZ FP-2: CAL PDZ (human) peptide binding inhibition; purified CAL PDZ, TMR-peptide fluorescence polarization, 1 h; inhibition, % at 24.9 µM; 300,000 compounds, 0.92% hits; AID 602252;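 active = mean inhibition of at least 30% with at least half of replicates also reaching 30%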;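 also: 0% = DMSO neutral control and 100% = excess unlabeled competitor peptide PRC23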
CFTR F508del cor: CFTR F508del correction in bronchial cells. CFBE cells, YFP halide quenching; stimulated with forskolin plus potentiator P3; % fluorescence drop versus neutral controls. activity (quench increase), % at 7.58 µM. 350,000 compounds, 0.36% hits. AID 720511;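 active = mean added fluorescence quench of at least 8% versus neutral control, with both replicates also reaching 8%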;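 also: cells transiently co-express mutant CFTR-F508del with the halide-sensitive YFP; corrector assay measuring rescue of mutant channel to the surface after 24 h compound exposure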
miR-122 sensor: blocks miR-122 activity in Huh7 sensor cells. 340,000 compounds, 0.3% hits. AID 602342. Huh7 miR-122 Renilla luciferase sensor, 48 h; neutral wells = 0, positive control = 100. activation (reporter increase), % at 12.5 µM;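 active = mean replicate activation score at least 90 and every replicate individually at or above 90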;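 also: higher luciferase means less miR-122 activity so hits act as miR-122 inhibitors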
PGC1a acetyl inh: PGC1a acetylation modulation, inhibitor mode. U2OS PGC1a acetylation, AlphaScreen anti-acetyl-lysine; with virally co-expressed GCN5 acetyltransferase. inhibition, % at 15.6 µM. 350,000 compounds, 0.17% hits;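 active = every replicate shows inhibition of at least 40%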;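 also: 0% = neutral control wells and 100% = positive control wells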
* = called active by the depositor; . = not tested or not shown; ! = a repeat was not active; [ ] = another dose, or the depositor's remark.

SMILES	CAL PDZ FP-1	ARNT-TACC3 inh	CAL PDZ FP-2	CFTR F508del cor	miR-122 sensor	PGC1a acetyl inh
CC1CCC(C(C)C)C(OCC(O)CNC(C)(C)C)C1 (stereo unspecified)	0	0	80*	5	.	.
CCOCCCn1c(=S)[nH]c2cc(C(=O)NC3CCCC(C)C3C)ccc2c1=O (stereo unspecified)	-1	3	62*	-1	0	-14
COc1ccc(NC(=O)N[C@@H]2C=C[C@@H](CC(=O)NC3CCCCC3)O[C@@H]2CO)cc1	.	-8	.	3	.	-6
Cc1nn2c(-c3ccc(F)cc3)ccnc2c1Br	-2	-6	0	2	.	.
c1ccc(-c2ccc(C3[C@H]4CNC[C@@H]3N4Cc3ccccn3)cc2)cc1 (stereo partly specified)	.	.	.	3	.	-2
O=C(O)CN=C(NS(=O)(=O)c1ccc(Cl)cc1)c1ccc(F)cc1	-2	-10	-3	-5	.	.
CC(C)C#Cc1ccc2c(c1)O[C@H](CN(C)C(=O)c1ccncc1)[C@@H](C)CN([C@@H](C)CO)S2(=O)=O	.	1	.	-2	-41[16.7 µM]	-5
C[C@@H]1CN([C@@H](C)CO)S(=O)(=O)c2ccc(C#Cc3ccccn3)cc2O[C@H]1CN(C)Cc1ccccc1	.	-11	.	-1	6[16.7 µM]	-2
CCCNC(=O)N(C)C[C@H]1Oc2ncc(-c3ccc(OC)cc3)cc2C(=O)N([C@H](C)CO)C[C@H]1C	.	5	.	1	-1[16.7 µM]	-4
NS(=O)(=O)c1ccc(-c2ccc(/C=C3\NC(=S)NC3=O)o2)cc1	1	58*	9	1	-2	20
C[C@H]1CN([C@@H](C)CO)S(=O)(=O)c2ccc(Br)cc2O[C@H]1CN(C)S(=O)(=O)c1ccccc1F	.	.	.	1	179*![16.7 µM]	-30
C[C@@H]1CN([C@@H](C)CO)C(=O)c2cc(NC(=O)Nc3ccccc3)ccc2O[C@@H]1CN(C)Cc1ccc(Oc2ccccc2)cc1	.	-6	.	1	32[16.7 µM]	-10
O=C(Cc1csc(Nc2nc(=S)[nH]c3ccccc23)n1)N1CCN(c2cccc(Cl)c2)CC1	-1	4	54*	1	5	.
C[C@@H]1CCCCO[C@H](CN(C)Cc2ccc3c(c2)OCO3)[C@H](C)CN([C@@H](C)CO)C(=O)c2cc(NC(=O)Cc3ccccc3)ccc2O1	.	6	.	0	-5[16.7 µM]	-4
COc1ccccc1C(=O)Nc1ccc2c(c1)OC[C@H](C)NC[C@H](C)[C@@H](OC)CN(C)C2=O	.	.	.	1	.	6
CC=Cc1ccc2n(c1=O)C[C@H]1[C@H](CO)[C@@H](C(=O)NCCC)[C@@H]2N1C(=O)c1ccccc1 (mixture of isomers)	.	1	.	0	-3[16.7 µM]	.
CC(=O)C1C(c2cn(-c3ccccc3)nc2-c2cccs2)NC(=O)NC1(O)C(F)(F)F (stereo unspecified)	-1	47*	-3	.	.	.
CCS(=O)(=O)N[C@H]1CC[C@@H](CC(=O)NCc2ccc(Cl)cc2)O[C@@H]1CO	.	-4	.	0	.	-14
CO[C@H]1CN(C)C(=O)c2ccc(NS(=O)(=O)CC(F)(F)F)cc2OC[C@H](C)N(C)C[C@@H]1C	.	.	.	-1	.	-1
C[C@H](O)C#Cc1ccc2c(c1)O[C@H](CN(C)CC1CC1)[C@H](C)CN([C@H](C)CO)S2(=O)=O	.	.	.	-1	2[16.7 µM]	-1
COc1ccc(-c2cc(=O)n(-c3nc4ccccc4[nH]3)[nH]2)cc1	-3	47*	.	.	-12	-13
CC(Oc1ccc2c3c(c(=O)oc2c1)CCC3)C(=O)N[C@@H](Cc1ccccc1)C(=O)O (stereo partly specified)	0	3	-2	-7	3	75*
NC(=O)COC(=O)c1ccc(NS(=O)(=O)c2ccc3c(c2)OCCO3)cc1	-1	13	76*	0	10	-5
Cc1cc2c(cc1S(=O)(=O)N1CCN(c3ccccc3F)CC1)OCC(=O)N2	0	15*	-3	-1	3	-4
COc1ccc2c3c([nH]c2c1)[C@@H](CO)N(Cc1ccncc1)CC31CCN(C(=O)c2cccnc2)CC1	.	.	.	3	.	.
SMILES	CAL PDZ FP-1	ARNT-TACC3 inh	CAL PDZ FP-2	CFTR F508del cor	miR-122 sensor	PGC1a acetyl inh
CCCCN(c1ccccc1)c1ncnc(N)c1[N+](=O)[O-]	0	-5	-4	1	10	52*
COc1ccc(CN(C)C[C@H]2OCCCC[C@@H](C)Oc3ccc(NS(=O)(=O)c4ccc(F)cc4)cc3C(=O)N([C@@H](C)CO)C[C@H]2C)cc1	.	-3	.	4	-3[16.7 µM]	3
COc1ccc(COc2cc(-c3cccc(OC)c3)nc3ccc(NC(=O)c4ccccc4)cc23)cc1	-1	-5	-3	2	-1	-27
Cc1nnc(-c2ccccc2)nc1N1CCOCC1	-2	1	-2	.	0	1
C[C@@H]1CN([C@H](C)CO)S(=O)(=O)c2ccc(-c3ccc(C#N)cc3)cc2O[C@H]1CN(C)Cc1ccccn1	.	6	.	12*	.	12
c1ccc(-c2cnc(CSc3nnc4ccccn34)o2)cc1	0	3	57*	.	-6	-4
C[N+]1(CC(=O)OC2CCCCCCCCCCC2)CCCC1	-1	5	97*	-1	.	4
C=CCn1cccc(/C=C/C(=O)c2ccc(C(C)(C)C)cc2)c1=S	-1	-21	-4	.	8	53*
Cc1cc(C)c(S(=O)(=O)Nc2ccc3c4c(cccc24)CC3)c(C)c1	-5	-17	0	.	111*	-23
COc1ccc(OCC(O)CNC(=O)c2ccc(Br)cc2)cc1 (stereo unspecified)	13	-3	72*	.	-2	.
CC(=O)c1cccc(NC(=O)c2cccc3ccccc23)c1	-1	-3	52*	0	2	3
CC(=O)O[C@H]1C(=O)[C@@]2(C)C([C@H](OC(=O)c3ccccc3)[C@]3(O)C[C@H](OC(=O)[C@H](O)[C@@H](NC(=O)c4ccccc4)c4ccccc4)C(C)=C1C3(C)C)[C@]1(OC(C)=O)CO[C@@H]1C[C@H]2O (stereo partly specified)	-1	4	-3	18*	1	-11
CC(=O)c1ccc(OCc2cc(C(=O)N3CC4C[C@@H]5CC3C[C@H](C4)C5)no2)cc1	-1	-7	70*	-3	-7	-9
O=C(Cc1ccccc1)N[C@@H]1CC[C@@H](CC(=O)N2CCOCC2)O[C@H]1CO	.	26	.	0	.	5
O=C(CCN1CCCCC1)NCC[C@@H]1CC[C@@H](NC(=O)c2ccc(F)cc2)[C@H](CO)O1	.	7	.	2	.	11
CCOc1ccccc1N(CC(=O)Nc1cccnc1)S(=O)(=O)c1ccc(C)cc1	-1	0	-9	1	128*	.
CCN1CCN(C(=O)C(C)Nc2ccc(OC)cc2OC)CC1 (stereo unspecified)	0	42*	.	1	-5	.
Cc1c(Br)ccc(NC(=O)CCN2C(=O)C3C4CCC(C4)C3C2=O)c1C (stereo unspecified)	-1	-26	32*	.	12	-11
C[C@H](CO)N1C[C@H](C)[C@@H](CN(C)C(=O)NC2CCCCC2)Oc2ccc(NC(=O)Nc3ccc4c(c3)OCO4)cc2C1=O	.	-10	.	-3	0[16.7 µM]	8
COc1cc(OC)cc(C(=O)Oc2ccc(/C=N/Nc3nc4ccccc4s3)cc2OC)c1	-1	3	.	.	-6	.
COc1ccc(C(C)(C)C)cc1NS(=O)(=O)c1cccc2cccnc12	-1	5	-4	-2	117*	-5

Screens as filed in PubChem BioAssay.
